This excerpt belongs to a sample that is enriched for hits.
INS promoter act: TRM-6 insulin promoter activation. TRM-6 cells, insulin promoter eGFP reporter, imaging; plate-scaled: unstimulated 0, stimulated control 100. activation, % at 2 µM. hit rate 0.81% among 130,000;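 active = activation at 2 µM above a set limit, confirmed on inspection of the cell images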;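 also: share of cells whose green reporter signal exceeds an intensity cutoff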
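material = TRM-6 human fetal islet cells, insulin promoter–eGFP reporter | input = 1,000 TRM-6 cells seeded per well | benchmarks = stimulated versus unstimulated wells as plate controls | measured by = automated fluorescence imaging of paraformaldehyde-fixed, Hoechst-counterstained cells, green channel | schedule = compound exposure 48 h, 37 °C | reagent = tamoxifen at 0.75 µM added at seeding for reporter induction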
A number is an active result; [ ] = dose if it differs, or a comment.

How did Cc1cc(C(F)F)nn1CC(=O)NCc1ccccc1F do in these assays?
INS promoter act: inactive

What do the screens show for `CC(C)CNC(=O)NC(=O)COC(=O)c1cc(F)cc(F)c1`?
INS promoter act: 333.3

How did CSc1nsc(/C=C/Nc2ccc(O)cc2C)c1C#N do in these assays?
INS promoter act: 809

What do the screens show for `Cc1[nH]c2ccc(-c3n[nH]c(=S)n3-c3ccccc3)cc2c1C`?
INS promoter act: inactive

What do the screens show for `CCN(CCNC(=O)C1CCC(=O)N1Cc1ccc(C)cc1)c1ccccc1` (centres undefined)?
INS promoter act: inactive

What do the screens show for `CCOc1cc(S(=O)(=O)N2CCOCC2)ccc1F`?
INS promoter act: inactive

Results for OCCc1ccc(-c2ccc(Cl)cc2)o1 ?
INS promoter act: 450.0

How did Cc1cc(C)c(C)c(OCC(=O)N2CCOCC2)c1 do in these assays?
INS promoter act: inactive

How did CCOC(=O)C(=O)NC(C)CCc1ccccc1 (centres undefined) do in these assays?
INS promoter act: inactive

What do the screens show for `CCOC(=O)CSc1nc2sc3c(c2c(=O)n1C1CCCCC1)CCN(C)C3`?
INS promoter act: inactive

Results for COc1ccc(/C=N\NC(=O)COc2ccccc2)c(C(=O)O)c1OC ?
INS promoter act: inactive

Results for C#C[C@]1(O)CC[C@H]2[C@@H]3CCc4cc(OC)ccc4[C@H]3CC[C@@]21C ?
INS promoter act: inactive

What do the screens show for `COc1ccc(OCC(=O)Nc2ccc(N3CCN(C(=O)c4ccccc4C)CC3)cc2)cc1`?
INS promoter act: inactive

Results for COCCNC(=O)CSc1nc2cc(OC)c(OC)cc2c(=O)n1CCc1ccc(S(N)(=O)=O)cc1 ?
INS promoter act: inactive

How did CC(=O)c1cc2c(cc1NC(=O)CN1CCCCCCC1)OCO2 do in these assays?
INS promoter act: inactive

Results for O=C(Cn1nnc(-c2cccs2)n1)N1c2ccccc2Sc2ccc(C(F)(F)F)cc21 ?
INS promoter act: inactive

Results for CC1(C)CC(=O)C(N=Nc2cc3c(cc2[N+](=O)[O-])OCCO3)=C(O)C1 ?
INS promoter act: inactive

How did CN(C)C=Nc1nonc1-c1ncn[nH]1 do in these assays?
INS promoter act: inactive

How did CCC(=O)N1CCc2cc(S(=O)(=O)NCCCOC)ccc21 do in these assays?
INS promoter act: inactive

Results for Cc1ccc(NC(=O)c2cc(NC(=O)c3ccccc3C(=O)O)ccc2N2CCCCC2)cc1 ?
INS promoter act: inactive

How did COc1ccc(NC(=O)CCN2C(=O)C3C4CCC(C4)C3C2=O)cc1 (centres undefined) do in these assays?
INS promoter act: inactive

What do the screens show for `CCOC(=O)C(C)Oc1ccsc1C(=O)OC` (centres undefined)?
INS promoter act: inactive

How did Cc1ccc(S(=O)(=O)Oc2ccccc2/C=N/NC(N)=S)cc1 do in these assays?
INS promoter act: 103

What do the screens show for `O=C(NCc1ccco1)C1CCN(S(=O)(=O)Cc2ccccc2)CC1`?
INS promoter act: inactive

What do the screens show for `COc1ccc(C2Nc3ccccc3C(=O)N2c2ccccc2)cc1COc1ccccn1` (centres undefined)?
INS promoter act: 220.0

Results for COc1ccc(-c2cc(C(F)F)n3ncc(C(=O)N4CCc5ccccc5C4)c3n2)cc1 ?
INS promoter act: 392.9

What do the screens show for `O=C(c1ccc(Oc2ccccc2)cc1)c1nc2c(n1O)CCCC2`?
INS promoter act: inactive

How did COc1ccc(C(=O)Nc2c(N)nc(SCC(=O)N3CCCCCC3)[nH]c2=O)cc1OC do in these assays?
INS promoter act: inactive

Results for Cn1nc(C(=O)OCCN2C(=O)c3ccccc3C2=O)c2ccccc2c1=O ?
INS promoter act: inactive

What do the screens show for `CC(=O)c1cn(CCC(C)C)c(=O)[nH]c1=O`?
INS promoter act: inactive

Results for CCOC(=O)c1sc(NC(=O)c2ccccc2F)c(C(N)=O)c1C ?
INS promoter act: inactive

What do the screens show for `COC(=O)c1c(-c2cccc3ccccc23)csc1NC(=O)Cc1ccc(OC)c(OC)c1`?
INS promoter act: inactive

What do the screens show for `CCc1cccc(Nc2cc(C)nc3nc(C)nn23)c1`?
INS promoter act: inactive

Results for c1ccc(CN2CCOCC2)cc1 ?
INS promoter act: inactive

How did CC(=O)N1C(=S)NC(=O)/C1=C1/C(=O)N(CC(=O)Nc2cccc(C)c2)c2ccccc21 do in these assays?
INS promoter act: 108

What do the screens show for `Cc1c(Cl)cccc1NC(=S)N1CCN(Cc2ccc3c(c2)OCO3)CC1`?
INS promoter act: inactive

How did Cc1ccsc1C=C1C(=O)c2ccccc2C1=O do in these assays?
INS promoter act: 312

Results for CCc1cc(C(=O)O)c(NC(=O)c2cc(OC)c(OC)c(OC)c2)s1 ?
INS promoter act: inactive

How did CC(C)N1C(=O)CCC1C(=O)NCc1cccs1 (centres undefined) do in these assays?
INS promoter act: inactive

What do the screens show for `C#CC[N+]1(CC#Cc2ccc(C)cc2)CCCCC1`?
INS promoter act: inactive

Results for Cc1c(C(N)=O)sc2ncn(CC(=O)N3CCC(C)CC3)c(=O)c12 ?
INS promoter act: inactive

How did COc1cc2c(cc1OC)-c1cc(OCc3ccccc3Cl)nc(=O)n1CC2 do in these assays?
INS promoter act: inactive

Results for CC(O)C(C(=O)OCc1ccc([N+](=O)[O-])cc1)N1C(=O)c2ccccc2C1=O (centres undefined) ?
INS promoter act: inactive

Results for Clc1ccc(Nc2ncn[nH]2)c(Cl)c1 ?
INS promoter act: inactive

Results for CCOC(=O)N1CCN(C(=O)C2CCN(S(=O)(=O)N3CCCC3)CC2)CC1 ?
INS promoter act: inactive

What do the screens show for `N#Cc1c(-c2ccccc2Cl)noc1/C=C/Nc1ccc(C(=O)O)cc1`?
INS promoter act: inactive

What do the screens show for `COCCNC(=O)Cn1c(=O)n(C)c2ccccc21`?
INS promoter act: inactive

How did COc1ccc(S(=O)(=O)Nc2ccc(N(C)C(C)=O)cc2)cc1 do in these assays?
INS promoter act: 103

Results for CCCC(=O)Nc1ccc(Cl)c(NC(=O)C(C)(C)C)c1 ?
INS promoter act: 790.0

What do the screens show for `COc1cc(C(=O)N/N=C2\CCS(=O)(=O)c3ccc(F)cc32)cc(OC)c1OC`?
INS promoter act: inactive

Results for CCCN1C(=O)c2cccc3c(N4CCCCC4)ccc(c23)C1=O ?
INS promoter act: 245

Results for O=C(CSc1nc(-c2ccc(F)cc2)cc(C(F)(F)F)n1)NCc1ccco1 ?
INS promoter act: inactive

How did CC(C)NC(=O)C1CCCN(S(=O)(=O)c2cccs2)C1 (centres undefined) do in these assays?
INS promoter act: inactive

What do the screens show for `CC(=O)Nc1ccc(NC(=O)C(C)OC(=O)c2ccc(C)s2)cc1` (centres undefined)?
INS promoter act: inactive

How did Cc1[nH]n(-c2ccccc2)c(=S)c1C=Nc1ccc([N+](=O)[O-])cc1 do in these assays?
INS promoter act: inactive

Results for CN(C)S(=O)(=O)Oc1cc(Cl)ccc1C(=O)Nc1ccc(F)cc1F ?
INS promoter act: inactive

How did CC(C)(C)OC(=O)N[C@@H](Cc1c[nH]c2ccccc12)c1nnc(SCC(N)=O)o1 do in these assays?
INS promoter act: inactive

What do the screens show for `CCN(C(=O)CSc1nnc(-c2cccs2)o1)C1CCS(=O)(=O)C1` (centres undefined)?
INS promoter act: inactive

What do the screens show for `COc1ccc(CNC(=O)C(c2ccco2)N(Cc2cccs2)C(=O)Cc2cccs2)cc1` (centres undefined)?
INS promoter act: 80

Results for CC(=O)Nc1nc(NC(=O)/C=C/c2ccccc2)n(-c2ccccc2)n1 ?
INS promoter act: inactive

Results for CCOC(=O)N1CCC(NC(=O)C(NS(=O)(=O)c2ccc3c(c2)CCN3C(C)=O)C(C)C)CC1 (centres undefined) ?
INS promoter act: inactive

Compound activity (PubChem)
